Series [1] in a line: Antiproliferative activity against human COLO205 cells after 24 hrs by MTT assay. Type of series: functional, cell-based. The settings on record: COLO 205, 24 h. Summed up:
(§1)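 MTT viability: cells seeded at 1×10^4 per well in DMEM with 10% FBS, left to adhere overnight, then serum-starved 4 h. Compounds were given at a range of doses, with 0.1% DMSO vehicle as control. EC50 was taken from dose-response curves spanning 100nM-50µM. Data are mean ± SEM from at least three independent experiments.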
On the technique in general: Tetrazolium assays rely on reduction of a dye to a coloured formazan, in cell work by metabolically active cells.

A further series relates to Vero. Nature of the series: Antiproliferative activity against african green monkey Vero cells after 24 hrs by MTT assay. The settings on record: Chlorocebus sabaeus. The format is functional, cell-based. An outline of the steps: as §1
The subject of another series is HEK293. The experiment in a line: Antiproliferative activity against HEK293 cells after 24 hrs by MTT assay. The format is functional, cell-based. As to conditions: Homo sapiens, HEK293, 24 h. Summed up:
as §1

The nature of series [2]: Cytotoxicity against human MCF10A cells after 72 hrs by MTT assay. The settings on record: MCF-10A. The format is ADME, cell-based.
Series [3] concerns MDA-MB-231. Nature of the series: Antiproliferative activity against human ER-positive MDA-MB-231 cells after 72 hrs by MTT assay. Type of series: functional, cell-based. The settings on record: MDA-MB-231, 72 h.
The nature of series [4]: Safety index, ratio of IC50 for human MCF10A cells to EC50 for human DLD1 cells. The format is toxicity, cell-based, MCF-10A. The settings on record: MCF10A cells versus DLD1 cells, read-out: Ratio IC50/EC50. An outline of the steps:
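Safety index is the IC50 in the normal cells divided by the EC50 in the cancer cells. Both values come from MTT assays: cells in DMEM with 10% FBS, serum-starved 4 h, then exposed to compound across a 100nM-50µM dose range with 0.1% DMSO as vehicle control.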

The subject of series [5] is MCF7. Nature of the series: Cell cycle arrest in human […] cells assessed as accumulation at G1 phase at 5 uM by propidium iodide staining by FACS analysis (reference value: 62.88%). The format is functional.
Series [6] deals with MCF7. The experiment in a line: Cell cycle arrest in human […] cells assessed as accumulation at subG1 phase at 7.5 uM by propidium iodide staining by FACS analysis (reference value: 0.1%). Type of series: functional.
In series [7] the test system is MDA-MB-231. Nature of the series: Cell cycle arrest in human […] cells assessed as accumulation at subG1 phase at 2.5 uM by propidium iodide staining by FACS analysis (reference value: 0.3%). The format is functional. For orientation: A flow cytometer gives signals particle by particle.
In series [8] the test system is MCF7. The experiment in a line: Antitumor activity against human MCF7 cells xenografted in NIH-3 mouse assessed as reduction in tumor volume at 16 mg/kg, po for 25 days relative to control. Type of series: functional. The settings on record: MCF7, 600 h. For orientation: In xenograft studies the graft and the host belong to different species.
For series [9], the system named is Mast/stem cell growth factor receptor Kit (Homo sapiens), P10721 [D816A]. The experiment in a line: Inhibition of cKit D816A mutant (unknown origin) at 10 uM. Summed up: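 Cell-free kinase profiling was run as a standard 33P-ATP-based in vitro kinase assay.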
Mast/stem cell growth factor receptor Kit (Homo sapiens), P10721 [D816A], sequence (P10721 whole entry D816A): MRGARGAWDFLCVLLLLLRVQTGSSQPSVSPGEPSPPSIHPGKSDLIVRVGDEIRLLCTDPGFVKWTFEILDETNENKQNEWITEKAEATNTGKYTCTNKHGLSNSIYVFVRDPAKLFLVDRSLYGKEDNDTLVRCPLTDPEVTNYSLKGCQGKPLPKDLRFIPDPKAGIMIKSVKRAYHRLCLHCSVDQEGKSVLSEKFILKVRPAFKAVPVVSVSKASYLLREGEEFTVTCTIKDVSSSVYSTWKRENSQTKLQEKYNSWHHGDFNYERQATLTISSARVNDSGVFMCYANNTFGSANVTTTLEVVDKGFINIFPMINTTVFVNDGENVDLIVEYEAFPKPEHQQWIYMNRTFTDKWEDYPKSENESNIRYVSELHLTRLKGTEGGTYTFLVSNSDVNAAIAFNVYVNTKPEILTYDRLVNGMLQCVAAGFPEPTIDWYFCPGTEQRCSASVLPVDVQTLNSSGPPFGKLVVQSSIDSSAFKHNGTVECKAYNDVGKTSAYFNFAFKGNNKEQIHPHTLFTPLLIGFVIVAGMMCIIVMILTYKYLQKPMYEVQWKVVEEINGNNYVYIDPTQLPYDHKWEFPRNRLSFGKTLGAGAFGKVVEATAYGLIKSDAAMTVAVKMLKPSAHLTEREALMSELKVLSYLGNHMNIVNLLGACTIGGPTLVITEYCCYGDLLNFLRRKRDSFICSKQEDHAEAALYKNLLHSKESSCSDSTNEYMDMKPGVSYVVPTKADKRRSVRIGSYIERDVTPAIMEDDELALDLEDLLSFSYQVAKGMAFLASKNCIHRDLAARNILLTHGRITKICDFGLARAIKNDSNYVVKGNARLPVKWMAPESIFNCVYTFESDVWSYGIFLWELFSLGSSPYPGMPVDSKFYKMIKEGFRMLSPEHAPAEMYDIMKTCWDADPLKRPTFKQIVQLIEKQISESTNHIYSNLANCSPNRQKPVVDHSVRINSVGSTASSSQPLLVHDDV
Series [10] has as its target Receptor-type tyrosine-protein kinase FLT3 (Homo sapiens) (UniProt P36888). The experiment in a line: Inhibition of Flt3 (unknown origin) at 10 uM.
The test system of series [11] is MDA-MB-231. Nature of the series: Effect on intracellular calcium level in human MDA-MB-231 cells at 1 to 25 uM by flow cytometry. The format is functional, cell-based. An outline of the steps: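 Trypsinized cells washed in PBS (pH 7.4), loaded with Fluo-4AM 45 min in HBSS, washed and resuspended in calcium-free HBSS; baseline fluorescence read 2 min by flow cytometry, then 7 min after compound addition.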

The target of series [12] is High affinity cAMP-specific and IBMX-insensitive 3',5'-cyclic phosphodiesterase 8A (Homo sapiens) (UniProt O60658). Nature of the series: Inhibition of PDE8A1 (unknown origin) activity at 1 to 10 uM. Summed up: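 Recombinant PDE isoform activity was read by fluorescence polarization. A binding reagent complexes with the nucleotide monophosphate that the phosphodiesterase generates from cAMP/cGMP, and this raises the polarization of the labelled substrate. Reference standards were PDE1A3 10µM IBMX, PDE2A3 1nM BAY 60-7550, PDE3CAT 1µM cilostazol, PDE4CAT rolipram, PDE5CAT 0.1µM sildenafil, PDE7A […], PDE8A1 10µM BRL-50481, PDE9A1 1µM SB 36216 and PDE11A1 dipyridamole.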
High affinity cAMP-specific and IBMX-insensitive 3',5'-cyclic phosphodiesterase 8A (Homo sapiens), sequence (O60658 whole entry, canonical isoform): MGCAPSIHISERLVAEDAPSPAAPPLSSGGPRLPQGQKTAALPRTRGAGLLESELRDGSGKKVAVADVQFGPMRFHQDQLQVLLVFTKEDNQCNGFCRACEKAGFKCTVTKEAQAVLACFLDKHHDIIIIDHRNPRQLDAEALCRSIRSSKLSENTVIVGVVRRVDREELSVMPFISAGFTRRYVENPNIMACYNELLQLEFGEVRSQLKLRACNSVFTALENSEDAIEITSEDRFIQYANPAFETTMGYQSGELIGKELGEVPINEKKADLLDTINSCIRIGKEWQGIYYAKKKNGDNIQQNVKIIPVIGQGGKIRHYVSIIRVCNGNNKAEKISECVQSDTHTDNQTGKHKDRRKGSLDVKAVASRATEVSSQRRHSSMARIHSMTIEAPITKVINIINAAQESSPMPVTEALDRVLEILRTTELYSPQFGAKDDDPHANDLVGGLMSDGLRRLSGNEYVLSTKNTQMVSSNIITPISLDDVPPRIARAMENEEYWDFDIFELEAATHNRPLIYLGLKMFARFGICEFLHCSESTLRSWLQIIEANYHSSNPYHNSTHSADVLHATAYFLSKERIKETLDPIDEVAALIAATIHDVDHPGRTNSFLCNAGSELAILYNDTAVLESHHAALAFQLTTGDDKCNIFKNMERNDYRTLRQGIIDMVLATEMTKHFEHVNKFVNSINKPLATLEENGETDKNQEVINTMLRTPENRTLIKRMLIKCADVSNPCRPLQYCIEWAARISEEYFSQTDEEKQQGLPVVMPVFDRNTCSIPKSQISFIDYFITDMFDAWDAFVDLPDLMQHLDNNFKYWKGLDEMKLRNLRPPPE

Series [13] concerns MDA-MB-231. The experiment in a line: Cytotoxicity against human MDA-MB-231 cells assessed as cell viability at 5 uM by MTT assay in presence of 100 ng/ml cholera toxin for 16 hrs. Type of series: functional, cell-based.
In series [14] the target is Epidermal growth factor receptor (Homo sapiens) (UniProt P00533). Nature of the series: Inhibition of EGF-induced EGFR phosphorylation at Tyr1173 in human MCF7 cells at 0.1 uM by ELISA. Type of series: cell-based.
Epidermal growth factor receptor (Homo sapiens), sequence (P00533 whole entry): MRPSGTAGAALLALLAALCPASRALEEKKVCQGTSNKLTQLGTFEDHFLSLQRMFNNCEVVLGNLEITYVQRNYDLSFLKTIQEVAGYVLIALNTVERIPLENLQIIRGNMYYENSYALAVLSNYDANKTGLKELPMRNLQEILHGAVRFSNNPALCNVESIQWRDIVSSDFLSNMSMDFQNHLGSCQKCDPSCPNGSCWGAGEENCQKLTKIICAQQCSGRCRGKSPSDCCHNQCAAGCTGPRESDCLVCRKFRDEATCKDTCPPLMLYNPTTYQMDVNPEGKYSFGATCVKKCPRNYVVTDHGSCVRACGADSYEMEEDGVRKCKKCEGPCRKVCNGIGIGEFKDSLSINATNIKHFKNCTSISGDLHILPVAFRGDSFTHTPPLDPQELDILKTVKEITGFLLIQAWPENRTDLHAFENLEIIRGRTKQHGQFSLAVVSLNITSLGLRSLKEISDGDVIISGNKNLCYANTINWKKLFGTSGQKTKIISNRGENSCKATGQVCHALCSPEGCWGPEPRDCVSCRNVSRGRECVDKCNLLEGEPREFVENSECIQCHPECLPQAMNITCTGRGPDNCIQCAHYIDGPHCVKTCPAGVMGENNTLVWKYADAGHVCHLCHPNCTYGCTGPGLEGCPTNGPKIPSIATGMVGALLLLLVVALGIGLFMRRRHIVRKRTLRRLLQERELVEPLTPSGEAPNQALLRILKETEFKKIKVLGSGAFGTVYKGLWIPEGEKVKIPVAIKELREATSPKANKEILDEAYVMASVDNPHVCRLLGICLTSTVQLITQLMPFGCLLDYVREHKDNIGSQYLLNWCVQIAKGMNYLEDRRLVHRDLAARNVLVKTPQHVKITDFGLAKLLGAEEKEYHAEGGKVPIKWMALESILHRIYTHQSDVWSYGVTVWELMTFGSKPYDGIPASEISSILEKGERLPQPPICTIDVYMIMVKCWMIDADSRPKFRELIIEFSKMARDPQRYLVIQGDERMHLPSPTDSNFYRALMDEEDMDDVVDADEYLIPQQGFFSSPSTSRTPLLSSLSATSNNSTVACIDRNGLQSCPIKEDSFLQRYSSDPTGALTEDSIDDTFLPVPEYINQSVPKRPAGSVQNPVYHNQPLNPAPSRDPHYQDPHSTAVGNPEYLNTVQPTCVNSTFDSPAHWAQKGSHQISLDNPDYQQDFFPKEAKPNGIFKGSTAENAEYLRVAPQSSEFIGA
Series [15] relates to MCF7. The experiment in a line: Antiproliferative activity against human […] cells at 2.5 to 7.5 uM by annexin V-FITC/propidium iodide staining-based flow cytometric analysis. Type of series: functional, cell-based.
The subject of series [16] is MCF7. The experiment in a line: Induction of apoptosis in human […] cells. The format is functional, cell-based.
Series [17] has as its system MDA-MB-231. The experiment in a line: Induction of apoptosis in human […] MDA-MB-231 cells assessed as increase in Bax to Bcl2 ratio at 5 uM after 24 hrs by immunoblotting analysis. The format is functional, cell-based.
Series [18] deals with MCF7. The experiment in a line: Antiinvasion activity in human MCF7 cells assessed as inhibition of FBS-induced cell invaded to matrigel coated invasion chamber at 1 uM after 24 hrs by Transwell invasion assay. The format is functional, cell-based.
The subject of series [19] is MDA-MB-231. Nature of the series: Inhibition of VEGF-A expression in human MDA-MB-231 cells at 1 uM after 24 hrs by qPCR analysis. The format is functional, cell-based. An outline of the steps:
(§2)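 Gene expression was measured by qPCR in MDA-MB-231 breast cancer cells treated with 1µM compound. GAPDH served as the housekeeping internal control.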

Series [20] relates to MDA-MB-231. Nature of the series: Inhibition of TGF-beta1 expression in human MDA-MB-231 cells at 1 uM after 24 hrs by qPCR analysis. Type of series: functional, cell-based. An outline of the steps: as §2
In series [21] the test system is MCF7. The experiment in a line: Antitumor activity against human MCF7 cells xenografted in NIH-3 mouse assessed as reduction in PCNA level in tumor at 16 mg/kg, po for 25 days by Western blot analysis. Type of series: functional, organism-based. More on the design: dose 16 mg/kg.
Series [22] relates to MCF7. The experiment in a line: Induction of apoptosis in human MCF7 cells xenografted in NIH-3 mouse assessed as decrease in cyclin D1 in tumor at 16 mg/kg, po for 25 days by qPCR. The format is functional, organism-based. More on the design: dose 16 mg/kg.
Series [23] relates to MCF7. The experiment in a line: Inhibition of EGF expression in human MCF7 cells at 5 uM by ELISA. The format is functional, cell-based.
In series [24] the test system is MDA-MB-231. Nature of the series: Inhibition of EGF expression in human MDA-MB-231 cells at 5 uM by ELISA. Type of series: functional, cell-based.
Series [25] has as its system MDA-MB-231. Nature of the series: Inhibition of IGF1 expression in human MDA-MB-231 cells at 5 uM by ELISA. The format is functional, cell-based.
For series [26], the target named is Epidermal growth factor receptor (Homo sapiens) (UniProt P00533). The experiment in a line: Inhibition of EGF-induced EGFR phosphorylation at Tyr1148 in human MDA-MB-231 cells at 1 uM by ELISA. The format is cell-based.
The target is the same in series [27]. Nature of the series: Inhibition of EGF-induced EGFR phosphorylation at Tyr1148 in human MCF7 cells at 1 uM by ELISA. Type of series: cell-based.
Series [28] addresses Signal transducer and activator of transcription 3 (Homo sapiens) (UniProt P40763). The experiment in a line: Inhibition of EGF-induced STAT3 phosphorylation in human MCF7 cells at 1 uM by ELISA. The format is cell-based.
Series [29] shares this target. The experiment in a line: Inhibition of basal level STAT3 phosphorylation in human MCF7 cells at 1 uM by ELISA. The format is cell-based.
Series [30] concerns the target Induced myeloid leukemia cell differentiation protein Mcl-1 (Homo sapiens) (UniProt Q07820). Nature of the series: Inhibition of EGF-induced phosphorylated Mcl1 in human MDA-MB-231 cells at 1 uM by ELISA. The format is cell-based.

Active and inactive are the calls of the source. No cut-off for these calls is given here.

Signal transducer and activator of transcription 3 (Homo sapiens), sequence (P40763 whole entry): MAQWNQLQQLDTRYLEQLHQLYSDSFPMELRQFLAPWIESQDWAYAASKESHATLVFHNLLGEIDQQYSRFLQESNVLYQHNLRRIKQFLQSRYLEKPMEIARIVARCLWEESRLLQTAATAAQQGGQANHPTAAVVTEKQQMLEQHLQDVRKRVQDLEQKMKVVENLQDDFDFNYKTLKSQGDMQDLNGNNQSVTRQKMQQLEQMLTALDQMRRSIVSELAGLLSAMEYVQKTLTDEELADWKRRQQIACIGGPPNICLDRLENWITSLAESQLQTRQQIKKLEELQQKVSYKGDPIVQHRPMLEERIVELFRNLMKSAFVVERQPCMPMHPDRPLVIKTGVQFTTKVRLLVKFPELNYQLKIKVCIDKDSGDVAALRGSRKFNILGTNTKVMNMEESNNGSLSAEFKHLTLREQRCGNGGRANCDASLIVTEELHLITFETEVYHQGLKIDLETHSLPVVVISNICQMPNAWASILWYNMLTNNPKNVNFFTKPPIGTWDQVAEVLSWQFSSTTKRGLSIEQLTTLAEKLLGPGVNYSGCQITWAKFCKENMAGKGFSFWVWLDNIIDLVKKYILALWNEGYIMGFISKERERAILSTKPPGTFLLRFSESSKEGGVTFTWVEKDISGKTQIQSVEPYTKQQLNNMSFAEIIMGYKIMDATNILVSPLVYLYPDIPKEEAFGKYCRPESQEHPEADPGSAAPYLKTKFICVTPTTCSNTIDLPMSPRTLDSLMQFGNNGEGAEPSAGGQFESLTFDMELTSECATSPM
Induced myeloid leukemia cell differentiation protein Mcl-1 (Homo sapiens), sequence (Q07820 whole entry): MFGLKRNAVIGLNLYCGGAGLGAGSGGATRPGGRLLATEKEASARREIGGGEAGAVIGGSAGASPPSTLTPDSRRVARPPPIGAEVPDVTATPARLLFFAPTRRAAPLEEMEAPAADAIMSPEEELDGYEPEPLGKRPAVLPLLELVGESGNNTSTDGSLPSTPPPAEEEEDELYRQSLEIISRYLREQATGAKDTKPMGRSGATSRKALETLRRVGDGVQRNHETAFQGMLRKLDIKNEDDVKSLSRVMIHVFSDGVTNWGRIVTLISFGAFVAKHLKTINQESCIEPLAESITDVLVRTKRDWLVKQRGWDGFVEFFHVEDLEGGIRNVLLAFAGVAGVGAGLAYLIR

As a reminder, the EC50 is the concentration at which the effect is half-maximal. For orientation: IC50 means the concentration that gives 50% inhibition. One may read the inhibition in vivo as the share of the control response that was lost under treatment. For `CCN(CC)CCO/N=C(\c1ccc(SC)cc1)c1cccc2ccccc12.O=C(O)C(=O)O`, the values for the EC50 (in series [1]; in the series with MDA-MB-231 [3]) were 4.2 µM and 1 µM, respectively. Also, the results for the IC50 (with Vero; in the series with HEK293; in series [2]) were over 25 µM, 20 µM and 50 µM, respectively. Also, the selectivity ratio in series [4] was 1.2. For the same molecule, the Activity in the series with MCF7 [5] was 74.66%; with MCF7 [6], 0.4%; in the series on MDA-MB-231 [7], 0.99%. For the same molecule, the inhibition in vivo at 16 mg/kg in the series with MCF7 [8] came out at 50%.
Turning to `CCN(CC)CCO/N=C(\c1ccc(SC)cc1)c1cccc2ccccc12`, the inhibition result (in [9]; in series [10]; in series [12]; in the series on MDA-MB-231 [25]; in series [29]) was “inactive” in each case. Besides, the result in the series with MDA-MB-231 [11] was inactive. Moreover, the inhibition entry (with MDA-MB-231 [13]; in [14]; in the series with MDA-MB-231 [19]; in the series on MDA-MB-231 [20]; in the series with MCF7 [21]; in the series with MCF7 [23]) was “Active” in each case. Also, the inhibition entry (in the series with MDA-MB-231 [24]; in [26]; in [27]; in [28]; in series [30]) was “Active” in each case. In addition, the outcome in the series on MCF7 [15], in the series with MCF7 [16], in the series with MDA-MB-231 [17], in the series on MCF7 [18] and in the series on MCF7 [22] was Active.

The record behind these values is ChEMBL document CHEMBL3352791, “Thioaryl naphthylmethanone oxime ether analogs as novel anticancer agents” (J Med Chem, 2014).
